Source: ChEMBL document CHEMBL4513216, “Probing the Open Global Health Chemical Diversity Library for Multistage-Active Starting Points for Next-Generation Antimalarials” (ACS Infect Dis, 2020)

Experiment: Toxicity liver stage against HepG2, at 10uM
Type: cell-based
Set-up: test concentration 10 uM, cell line HepG2-A16-CD81EGFP
Conditions: human, HepG2-A16-CD81EGFP cells; read-out: INHIBITION
Method in brief: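 Uninfected HepG2-A16-CD81EGFP cells, 3 × 10^3 per well, 1536-well, plated on prespotted compound at 10 μM final, parasite-free screening media added to match infected plates; puromycin 10 μM positive, DMSO 0.5% negative; run in parallel with 48 h PbLuc assay at 37 °C, 5% CO2; viability by CellTiter-Glo luminescence, normalized to controls.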

Row | SMILES | cytotoxicity at 10 µM [%]
1 | Cc1nc(C)n(CC2CCCCN2Cc2nnc(-c3ccco3)o2)n1 (stereo unspecified) | -10.2
2 | CN(CCc1cccs1)C(=O)Nc1cccc(S(C)(=O)=O)c1 | -8.77
3 | CNc1nc2c(c(C(=O)N3CCCC3)n1)CN(C(=O)c1cccs1)CC2 | -112
4 | Cc1cccc(N2CCCN=C2NC(=O)c2cccc(Cl)c2)c1 | 6.39
5 | COC(=O)C1CN(Cc2nc(-c3ccccc3)cs2)C[C@@H](C)O1 (stereo partly specified) | -0.227
6 | O=C(c1cc2cc(F)ccc2[nH]1)N1CCC(Nc2cccnn2)CC1 | -5.97
7 | NC(=O)CN1CCCN(C(=O)c2ccn(-c3ccc(F)cc3)n2)CC1 | -5.69
8 | O=S(=O)(Nc1cnn(C2CCOCC2)c1)c1ccc(F)c(F)c1 | 6.04
9 | CNc1cncc(C2CCCN2Cc2c[nH]cn2)n1 (stereo unspecified) | 0.192
10 | O=C(NCc1cncc2c1CCN(CC1CCOC1)C2)c1ccno1 (stereo unspecified) | 13
11 | CN(Cc1cnn(C)c1)S(=O)(=O)N1CCCCCC1 | -1.43
12 | CN1CCN(CCCNC(=O)c2cc(Cl)c3c(c2)OCO3)CC1 | -16.7
13 | CCn1cc(NC(=O)C(C)n2ncc(Cl)c2C)c(C(=O)NC)n1 (stereo unspecified) | 9.51
14 | N#Cc1cccc(CN2CCCC2Cn2cncn2)c1 (stereo unspecified) | 3.15
15 | CN1CCN(S(=O)(=O)c2cncc(F)c2)c2ccccc2C1 | -3.69
16 | CN(C)S(=O)(=O)c1ccc(CN2CCCC2c2cccs2)o1 (stereo unspecified) | -3.31
17 | O=C(Cc1ccc(F)cc1)N1CCN(CC(O)C2CC2)CC1 (stereo unspecified) | -15.2
18 | CC[C@@H]1N(CC2CCC2)CCC[C@]12CCC(=O)N2Cc1ccncc1 | 7.12
19 | CCc1cn[nH]c1C1CCN(c2cc(C)c3cc(OC)ccc3n2)CC1 | 1.93
20 | Cc1cc(C(=O)N2CCCC(n3ccnc3C)C2)c(C)s1 (stereo unspecified) | -16
21 | Cc1cnn(CC2CN(c3ncnc4[nH]ccc34)CCO2)c1 (stereo unspecified) | -1.91
22 | CC(C)c1nc(C(=O)NCCn2ccnc2)nn1-c1cccc(F)c1 | -7.64
23 | O=C1CC2(CCN(c3nncs3)C2)CN1c1cccc(F)c1 (stereo unspecified) | -3.36

Row | SMILES | cytotoxicity at 10 µM [%]
24 | Cc1ccc(N2CCN(C(=O)COc3ccccc3)CC2)nn1 | -14.6
25 | CCOC(=O)c1cnn(C2CCN(C(=O)CC(C)(C)C)CC2)c1N | 6.26
26 | CC(C)c1noc(OCC(=O)N2CCCCC2C)n1 (stereo unspecified) | 1.45
27 | CC(C)C1CN(C(=O)c2ccncc2)CCS1 (stereo unspecified) | 9.72
28 | CC(Cn1cccn1)NC(=O)c1cccs1 (stereo unspecified) | -4.26
29 | CC(=O)NCC1CCN(C(=O)CCOc2ccc(C(C)C)cc2)CC1 | -11.6
30 | Cn1ccnc1CN1C[C@@H](CN2CCCCC2)[C@@H](CO)C1 | 11.7
31 | Cc1cc(C)n(CCN2CCOC(CNc3cccnn3)C2)n1 (stereo unspecified) | -3.2
32 | O=C(Nc1cccc(C(=O)OCC2CCCN2)c1)c1ccoc1 (stereo unspecified) | -3.06
33 | NC(=O)C(CNC(=O)Cc1ccsc1)Cc1ccc(F)cc1 (stereo unspecified) | 9.21
34 | O=C(NCCNc1ncccn1)NCc1cccc(OC(F)F)c1 | -2.64
35 | COC1CCCN(CCCc2cn[nH]c2)C1 (stereo unspecified) | 2.24
36 | CS(=O)(=O)N1CCCC(C(=O)Nc2cnn(Cc3ccc(F)cc3)c2)C1 (stereo unspecified) | -3.64
37 | C[C@@H](NCc1cccc(Cl)c1)c1onc(-c2ccccc2)c1C(=O)O | -4.98
38 | Cc1nn(CN(CC2CCOC2)C2CC2)c(=O)c2ccccc12 (stereo unspecified) | 4.77
39 | Cc1nsc(NCCNS(=O)(=O)c2cccc(Cl)c2)n1 | 5.62
40 | O=C1NCC2(CCCN(C(=O)c3ccc4c(c3)OCCO4)CC2)O1 (stereo unspecified) | -9.35
41 | CC(=O)N1CCCC2(CCN(c3ccccc3)C2=O)C1 (stereo unspecified) | 1.91
42 | CCOc1ccc(S(=O)(=O)NC(=O)c2c(C)noc2C(C)C)cc1 | -3.08
43 | Cc1nccc(C2CCCCN2Cc2ccccc2)n1 (stereo unspecified) | -28.2
44 | Cc1ccc(N2CCCN(C(=O)c3cc(CC(C)C)n[nH]3)CC2)nn1 | -14.6
45 | O=C(Nc1cnccn1)[C@H]1CC[C@@H]2[C@@H](CCN2Cc2ccccn2)O1 | -139
46 | CN(CCc1ccncc1)C(=O)C1CSCN1C(=O)C1CCCC1 (stereo unspecified) | -7.39

Row | SMILES | cytotoxicity at 10 µM [%]
47 | COc1ccc(CN2CCC3(CCCNC3)C2)cc1Cn1cccn1 (stereo unspecified) | -10.1
48 | CC(=O)N1CCOCC2(CCN(Cc3ccc(C)s3)CC2)C1 | -5.39
49 | O=C1COC2(CCN(CC3CCOCC3)CC2)CN1Cc1ccccn1 | -2.76
50 | Cc1ccc2cc(C3(O)CCN(C(=O)CN4CCCC4)CC3)ccc2n1 | 2.57
51 | COc1cc(CNC(C)Cn2cccn2)cc(OC)c1 (stereo unspecified) | 0.681
52 | CC(C)CNC(=O)Cc1cnc(-n2cccc2)s1 | -3.66
53 | CC(C)(C)CC(NC(=O)N1CCC(C(N)=O)CC1)C(F)(F)F (stereo unspecified) | -1.14
54 | Cc1cc(N2CCCC2c2nccnc2C)ncn1 (stereo unspecified) | -20.8
55 | CSCCC(C)NC(=O)N1CCSC(C)(C)C1 (stereo unspecified) | 5.89
56 | CCC(C)N1C(=O)c2ccc(C(=O)NCCc3c[nH]cn3)cc2C1=O (stereo unspecified) | -8.64
57 | Cc1ncccc1CNCC1CCCN1c1cccnn1 (stereo unspecified) | -14.2
58 | CNC(=O)CCc1cc(C2CCCN2S(C)(=O)=O)nc(C)n1 (stereo unspecified) | -0.0612
59 | Cn1cc(C2CCCN2CCC(=O)N2CCc3sccc3C2)cn1 (stereo unspecified) | -8.25
60 | COCCN1C[C@H]2CCN(c3ncccn3)CC[C@H]2S1(=O)=O | -2.2
61 | CCc1ccc(Cn2nccc2NC(=O)C2CCS(=O)(=O)C2)cc1 (stereo unspecified) | -1.32
62 | Cc1ccc(CNC(=O)NCCCn2nc3ccccn3c2=O)s1 | -2.09
63 | CSc1ncc(CN2CC(Oc3c(C)cccc3C)C2)cn1 | 10.3
64 | CN(C)C(=O)COCC1CN(S(C)(=O)=O)Cc2ncn(C)c21 (stereo unspecified) | 4.39
65 | COC(=O)COc1c(F)cc(Br)cc1C(C)=O | 2.63
66 | Cc1ccc(C2COCCN2C(=O)c2ccsc2)o1 (stereo unspecified) | -2.55
67 | Nc1cc(-c2c[nH]nc2C2CCCN2CCCc2ccccc2)ccn1 (stereo unspecified) | 3.75
68 | O=C1NCC[C@]12CN(CC1CCOCC1)C[C@H]2c1ccccc1 | 6.59
69 | N#Cc1ccc(C(=O)NS(=O)(=O)c2ccc(F)c(F)c2)cc1 | -4.11

Row | SMILES | cytotoxicity at 10 µM [%]
70 | Cc1cc(C)nc(C2CCN(C(=O)CCn3nnc4ccccc43)C2)n1 (stereo unspecified) | -0.834
71 | Nc1nc(N)c2c(n1)OC1(CCN(C(=O)CC3CCCNC3)CC1)C2 (stereo unspecified) | 5.03
72 | CCN(CC)c1nc(O)cc(C(C)n2ncc3ccccc3c2=O)n1 (stereo unspecified) | 2.47
73 | NC(=O)C1CCN(C(=O)NCCOc2ccc3c(c2)OCO3)C1 (stereo unspecified) | -13.3
74 | CNS(=O)(=O)c1ccc(CN(C)Cc2nc3ccc(F)cc3[nH]2)cc1 | 17.2
75 | N#Cc1cccnc1OC1CCN(C(=O)c2cc(C3CC3)on2)CC1 | 0.253
76 | O=S1(=O)C[C@@H]2[C@H](C1)N(Cc1nc3ccccc3[nH]1)CCN2CC1CC1 | -133
77 | O=C(Nc1cccnc1)NC(CCCO)c1ccccc1 (stereo unspecified) | -4.4
78 | COCCN(C)C[C@@H]1CN(C(=O)NC2CCCCC2)C[C@@H]1CO | 3.41
79 | Cc1occc1C(=O)N1CCCn2cnc(CN3CCCC3=O)c2C1 | 4.24
80 | CCN(Cc1csc(C)n1)c1cccc(CO)c1 | -6.55
81 | CC(C)NC(=O)C1CN(C(=O)c2ccco2)CC12CCOCC2 (stereo unspecified) | -0.516
82 | CC(C)(C)c1cn2nc(N3CCCC3Cn3cncn3)sc2n1 (stereo unspecified) | 1.43
83 | COc1ccc(CN2CCC3(CCN(c4cccnc4)C3=O)C2)cc1 (stereo unspecified) | 5.16
84 | CC(C)CNc1nccc(-c2cnc3sc(Cl)cn3c2=O)n1 | -0.723
85 | CCC[C@H]1CN(Cc2cc(C#N)n(C)c2C)C[C@@H]1NS(=O)(=O)CC | -153
86 | O=C(NC[C@]12COC[C@H]1CN(Cc1cccnc1)C2)c1ccno1 | 4.35
87 | Cc1ccc(OCC(=O)NC2CCN(S(C)(=O)=O)CC2)cc1 | -0.0552
88 | COCc1cncc2c1CCN(C(=O)c1cccc(C#N)c1)C2 | -98.2
89 | CN(C)C1CCN(c2cc(-c3ccccc3)nc3ccnn23)C1 (stereo unspecified) | -53.5
90 | COc1ccccc1CN(CC1CCCO1)C(=O)c1cc(C)n[nH]1 (stereo unspecified) | -2.28
91 | N#Cc1ccccc1CC1CCCS(=O)(=O)C1 (stereo unspecified) | -3.11
92 | O=C(NCc1ccccc1F)Nc1ccn(CCN2CCOCC2)n1 | -7.85

Row | SMILES | cytotoxicity at 10 µM [%]
93 | COc1cnc(CN2CCN(CC(C)C)C(=O)C2C)cc1O (stereo unspecified) | 3.28
94 | Cc1nc(CN2CCC3(CCN(C(=O)c4ccoc4C)CC3)C2)cs1 | -5.19
95 | OC(CN(Cc1ccccc1)Cc1ccncc1)c1cccs1 (stereo unspecified) | -3.65
96 | CC(C)CN1CC2(CCN(C(=O)C(O)c3ccccc3Cl)CC2)CC1=O (stereo unspecified) | 6.89
97 | COCCN1CCCC(O)(CN2CCN(c3ncccc3C)CC2)C1=O (stereo unspecified) | -10.3
98 | COc1ccc(Cn2cc(C(=O)N(C)Cc3ccn[nH]3)nn2)cc1 | 8.95
99 | N#Cc1nccnc1N1CCN(CCOCc2ccccc2)CC1 | -18.4
100 | Cc1cc(Cl)ccc1NCc1cnn(C2CCS(=O)(=O)C2)c1 (stereo unspecified) | 6.51
101 | COc1ccc(OCc2cc(C(=O)N3CCSCC3)n[nH]2)c(Cl)c1 | -7.51
102 | Cc1nc(N2CCCC2)nc2c1CCN(Cc1ccsc1)CC2 | -106
103 | Cc1nnc(CN(Cc2cccc(Br)c2)C2CC2)o1 | 3.94
104 | O=C1CCC2(CCCN(C(=O)C3CCCC3)C2)CN1CCc1c[nH]cn1 (stereo unspecified) | -0.699
105 | COc1cc(N2C[C@H]3CC[C@@H](C2)N(CC2CCC2)C3=O)ncn1 | -1.15
106 | Cc1oc(C)c(C(=O)N2CCCN(Cc3cscn3)CC2)c1C | 6.88
107 | CC(CO)NC(=O)c1ccc(NCc2ccc(F)c(F)c2)cc1 (stereo unspecified) | -5.89
108 | CC(c1nc(C2CC2)no1)N1CCN(Cc2ccccc2F)CC1 (stereo unspecified) | 1.03
109 | CC(C)CC(=O)N1CCCC1c1ccsc1 (stereo unspecified) | 2.96
110 | O=S(=O)(CC1CCCCO1)Nc1c(F)cccc1-n1cccn1 (stereo unspecified) | 3.44
111 | CS(=O)(=O)c1cc(C(=O)NS(=O)(=O)Cc2ccc(F)cc2)ccc1Cl | -3.38
